# Measurements pooled from the literature.
# Compare with care: the assays were run in different laboratories.
# Target: Macrophage-stimulating protein receptor (MST1R, Homo sapiens, UniProt Q04912)
Compound,effect on,method,tested at,remaining binding [%]
O=C(NCC1CCOCC1)c1n[nH]cc1NC(=O)c1c(F)cccc1F,binding,competition with immobilised ligand,1 µM,100
F[C@@H]1CCN(c2nccc(-c3cnn4ncccc34)n2)C1,binding,,1 µM,100
O=C(c1ccc(Nc2ncc(Cl)c(-c3cc4ccccc4s3)n2)cc1)N1CCC(N2CCCC2)CC1,binding,competition with immobilised ligand,1 µM,56
FC(F)(F)Oc1cccc(-c2cnc3ccc(-c4ccncc4)nn23)c1,cell-free assay,competition with immobilised ligand,5 µM,79
C[C@@H]1CN(c2cc(-c3n[nH]c4ccc(OC5(C)CC5)cc34)ncn2)C[C@H](C)O1,cell-free assay,competition with immobilised ligand,0.1 µM,100
COc1ccnn2ncc(-c3ccnc(N(C)C)n3)c12,binding,,1 µM,100
C[C@@H](c1ccc(-n2cnc3c(N)ncnc32)cc1)N1CCc2nn(C)c(Cc3ccccc3)c2C1=O,binding,competition with immobilised ligand,0.1 µM,83
CO[C@@H](C)c1c(Nc2ccc([C@@H](N(C)C(=O)C3CCS(=O)(=O)CC3)C(F)(F)F)cc2)cnc2cc(Cl)nn12,cell-free assay,competition with immobilised ligand,1 µM,100
Nc1ncc2c(n1)-c1c([nH]c3ccc(C#CC4CC4)cc13)CCCC2,binding,competition with immobilised ligand,1 µM,100
CNC(=O)Nc1ccc2c(c1)[C@@]1(CC2)OC(=O)N(CC(=O)N(Cc2ccc(F)cc2)[C@@H](C)C(F)(F)F)C1=O,cell-free assay,competition with immobilised ligand,1 µM,100
C[C@@H]1CCN(c2nccc(-c3cnn4ncccc34)n2)C1,binding,,1 µM,100
CNC(=O)c1ccc(Nc2ncc(C(F)(F)F)c(NCc3nccnc3N(C)S(C)(=O)=O)n2)cc1,cell-free assay,competition with immobilised ligand,0.1 µM,100
CCN1CCN(Cc2ccc(C(=O)Nc3ccc(C)c(Oc4ccc5c(c4)CC(=O)N5)c3)cc2C(F)(F)F)CC1,binding,competition with immobilised ligand,1 µM,88
O=C(O)[C@H]1[C@H](Cn2nnc3ccccc3c2=O)CC[C@@H]1C(=O)c1ccc(OCCC2CCOCC2)cc1,cell-free assay,competition with immobilised ligand,1 µM,96
COc1cnc(Nc2cccc(S(N)(=O)=O)c2)nc1N1CCN(c2ccccc2)C(=O)C1,binding,competition with immobilised ligand,1 µM,100
CN(CCCC(F)(F)F)c1nccc(-c2cnn3ncccc23)n1,binding,,1 µM,100
O=C(NCCCN1CCOCC1)c1ccc(Nc2ncc(Cl)c(-c3ccc(Cl)s3)n2)cc1,binding,competition with immobilised ligand,1 µM,67
CN(C)c1nccc(-c2cnc3ncccn23)n1,binding,,1 µM,98
O=C(c1ccc(Nc2ncc(Cl)c(-c3ccc(Cl)s3)n2)cc1)N1CCC(N2CCCC2)CC1,binding,competition with immobilised ligand,1 µM,43
N[C@@H]1CCN(c2nccc(-c3cnn4ncccc34)n2)C1,binding,,1 µM,100
Cc1c[nH]c2nccc(Oc3c(F)cc(Nc4cc(Cl)nc(N)n4)cc3F)c12,cell-free assay,competition with immobilised ligand,0.1 µM,74
